Laboratory results from ChEMBL document CHEMBL5620421, “2,6-Disubstituted 7-(naphthalen-2-ylmethyl)-7H-purines as a new class of potent antitubercular agents inhibiting DprE1” (Eur J Med Chem, 2023).
≈ marks a conversion by molar mass, not a printed value. Calls of active or inactive are those of the source. No cut-off for these calls is given here.

Experiments:
Klebsiella pneumoniae [1] = assay: Antibacterial activity against ESBL negative Klebsiella pneumoniae C1950 assessed as inhibition of bacterial growth at 125 uM incubated for 24 to 48 hrs by microdilution broth method; type: functional, organism-based; settings: time 24-48 hrs
Klebsiella pneumoniae [2] = assay: Antibacterial activity against ESBL positive Klebsiella pneumoniae C1914 assessed as inhibition of bacterial growth incubated for 24 to 48 hrs by microdilution broth method; type: functional, organism-based; settings: time 24-48 hrs
Outline: (§1)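 Clinical isolates kept at –70 °C and subcultured twice on Mueller-Hinton agar, using the second subculture. Broth microdilution in Mueller-Hinton broth at pH 7.4 with two-fold serial compound dilutions and DMSO ≤1% final. Inoculum was 10 μL of a 1.5 × 10⁸ CFU/mL suspension. Incubated at 36 °C ± 1 °C and read at 24 h and 48 h. MIC taken as 95% growth inhibition.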

H9c2 [3] = assay: Cytotoxicity against rat H9c2 cells assessed as cell viability incubated for 72 hrs by MTT spectrophotometric analysis; type: functional, cell-based; settings: H9c2, 72 h
Outline: (§2)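 HepG2 or rat H9c2 cells in DMEM with FBS, seeded at 10,000 cells/well. Treated 24 h later for 72 h, with 0.1% DMSO vehicle and 1% Triton X-100 as controls. MTT added (3 mg/mL solution) for 2 h at 37 °C, then cells lysed in isopropanol/0.1 M HCl/5% Triton X-100. Read at 570 nm minus 690 nm. Viability expressed as % of vehicle; IC50 derived where reached. At least four independent experiments.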

[4] = Stability in human plasma assessed as compound remaining at 1 uM incubated for 15 to 120 mins by LC-MS analysis; type: ADME, cell-free; settings: time 15-120 min, read-out: Stability
Outline: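 Stopped with acetonitrile containing internal standard and centrifuged at 12,000 rpm for 5 min at 4 °C. Supernatant analysed by LC-MS in positive mode. % remaining taken from compound/IS peak-area ratios at 120 versus 0 min.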

Enterococcus faecium = assay: Antibacterial activity against vancomycin-resistant Enterococcus faecium assessed as inhibition of bacterial growth at 125 uM incubated for 24 to 48 hrs by microdilution broth method; type: functional, organism-based; settings: time 24-48 hrs
Mycobacterium kansasii = assay: Antitubercular activity against Mycobacterium kansasii CNCTC My 235/80 assessed as inhibition of bacterial growth measured after 14 days of incubation by Sulas semisynthetic medium based assay; type: functional; settings: CNCTC My 235/80, 336 h, time 14 day
Outline: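 Micromethod in Sula's semisynthetic medium. MIC is the lowest concentration inhibiting >99% of the mycobacterial population. Isoniazid was the standard.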

Staphylococcus aureus [5] = assay: Antibacterial activity against Staphylococcus aureus C1947 assessed as inhibition of bacterial growth at 125 uM incubated for 24 to 48 hrs by microdilution broth method; type: functional, organism-based; settings: time 24-48 hrs
[6] = tested on: Mycobacterium tuberculosis; assay: Antimycobacterial activity against MDR clinical isolate Mycobacterium tuberculosis 9449/2007 assessed as inhibition of mycobacterial growth measured after 14 to 21 days of incubation by Sulas semisynthetic medium based assay; type: functional; settings: time 14-21 day
Outline: (§3)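 Clinical MDR/XDR M. tuberculosis isolates were tested by the Sula's semisynthetic medium micromethod. Compounds in DMSO at 1000 to 0.5 μmol/L, in twofold-type steps. Incubation at 37 °C, read at 14 and 21 days. MIC99 is the lowest concentration inhibiting >99% of growth. Drug resistance or susceptibility of each isolate is to amikacin, clofazimine, gentamicin, ofloxacin, streptomycin and the others listed.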

Mycobacterium avium [7] = assay: Antitubercular activity against Mycobacterium avium CNCTC My 330/88 assessed as inhibition of bacterial growth measured after 14 days of incubation by Sulas semisynthetic medium based assay; type: functional; settings: CNCTC My 330/88, 336 h, time 14 day
Outline: (§4)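 M. avium was tested by the micromethod in Sula's semisynthetic medium. Compounds in DMSO at 1000 to 0.5 μmol/L. Incubation at 37 °C, read at 14 and 21 days. MIC is the lowest concentration giving >99% growth inhibition.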

HepG2 [8] = assay: Cytotoxicity against human HepG2 cells assessed as cell viability at 50 uM incubated for 72 hrs by MTT spectrophotometric analysis relative to control; type: functional; settings: read-out: Activity; outline: as §2
[9] = Selectivity index, ratio of IC50 for cytotoxicity against human HepG2 cells by MTT assay to MIC99 for antitubercular activity against Mycobacterium tuberculosis CNCTC My 331/88 (H37Rv) assessed as inhibition of bacterial growth measured after 14 days of incubation; type: functional; settings: time 14 day
Outline: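 HepG2 cells, 15 × 10³/well, were attached overnight and exposed 24 h to serial dilutions (DMSO ≤1%). Read by MTT at 0.5 mg/mL for 1 h and 570 nm. IC50 from 4-parameter regression, three independent experiments in triplicate. SI is HepG2 IC50 divided by H37Rv MIC99.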

H9c2 [10] = assay: Cytotoxicity against rat H9c2 cells assessed as cell viability at 50 uM incubated for 72 hrs by MTT spectrophotometric analysis relative to control; type: functional; settings: read-out: Activity; outline: as §2
Escherichia coli = assay: Antibacterial activity against Escherichia coli A1235 assessed as inhibition of bacterial growth incubated for 24 to 48 hrs by microdilution broth method; type: functional, organism-based; settings: time 24-48 hrs; outline: as §1
Mycobacterium avium [11] = assay: Antitubercular activity against Mycobacterium avium CNCTC My 330/88 assessed as inhibition of bacterial growth measured after 21 days of incubation by Sulas semisynthetic medium based assay; type: functional; settings: CNCTC My 330/88, 504 h, time 21 day; outline: as §4
[12] = tested on: Staphylococcus epidermidis; assay: Antibacterial activity against Staphylococcus epidermidis C1936 assessed as inhibition of bacterial growth at 125 uM incubated for 24 to 48 hrs by microdilution broth method; type: functional, organism-based; settings: time 24-48 hrs
Staphylococcus aureus [13] = assay: Antibacterial activity against methicilin-resistant Staphylococcus aureus C1923 assessed as inhibition of bacterial growth at 125 uM incubated for 24 to 48 hrs by microdilution broth method; type: functional, organism-based; settings: time 24-48 hrs
HepG2 [14] = assay: Cytotoxicity against human HepG2 cells incubated for 24 hrs by MTT assay; type: functional, cell-based; settings: HepG2, 24 h
Outline: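 HepG2 cells in DMEM with 10% FBS, seeded at 15 × 10³ cells/well and attached overnight. Exposed for 24 h to serial dilutions prepared from DMSO stocks, final DMSO ≤1%. Then given fresh medium with 0.5 mg/mL MTT for 1 h at 37 °C. Formazan dissolved in DMSO and read at 570 nm. IC50 from 4-parameter nonlinear regression; three independent experiments in triplicate, mean ± SD.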

Pseudomonas aeruginosa = assay: Antibacterial activity against multidrug-resistant Pseudomonas aeruginosa A1245 assessed as inhibition of bacterial growth at 125 uM incubated for 24 to 48 hrs by microdilution broth method; type: functional, organism-based; settings: time 24-48 hrs
[15] = tested on: Mycobacterium tuberculosis; assay: Antimycobacterial activity against MDR clinical isolate Mycobacterium tuberculosis PRAHA 1 assessed as inhibition of mycobacterial growth measured after 14 to 21 days of incubation by Sulas semisynthetic medium based assay; type: functional; settings: time 14-21 day; outline: as §3
[16] = tested on: Mycobacterium tuberculosis; assay: Antimycobacterial activity against MDR clinical isolate Mycobacterium tuberculosis 7357/1998 assessed as inhibition of mycobacterial growth measured after 14 to 21 days of incubation by Sulas semisynthetic medium based assay; type: functional; settings: time 14-21 day; outline: as §3
[17] = tested on: Mycobacterium tuberculosis; assay: Antimycobacterial activity against MDR clinical isolate Mycobacterium tuberculosis PRAHA 4 assessed as inhibition of mycobacterial growth measured after 14 to 21 days of incubation by Sulas semisynthetic medium based assay; type: functional; settings: time 14-21 day; outline: as §3
[18] = tested on: Mycobacterium tuberculosis; assay: Antimycobacterial activity against XDR clinical isolate Mycobacterium tuberculosis PRAHA 1 assessed as inhibition of mycobacterial growth measured after 14 to 21 days of incubation by Sulas semisynthetic medium based assay; type: functional; settings: time 14-21 day; outline: as §3

| SMILES | Activity (Klebsiella pneumoniae [1]) | Activity (Klebsiella pneumoniae [2]) | IC50 (H9c2 [3]) | remaining at 1 µM [4] | Activity (Enterococcus faecium) | MIC99 (Mycobacterium kansasii) | Activity (Staphylococcus aureus [5]) | MIC99 [6] | MIC99 (Mycobacterium avium [7]) | viability at 50 µM (HepG2 [8]) | Selectivity Index [9] | viability at 50 µM (H9c2 [10]) | Activity (Escherichia coli) | MIC99 (Mycobacterium avium [11]) | Activity [12] | IC50 (HepG2 [14]) | MIC99 [15] | MIC99 [16] | MIC99 [17] | MIC99 [18] | also measured |
| --- | --- | --- | --- | --- | --- | --- | --- | --- | --- | --- | --- | --- | --- | --- | --- | --- | --- | --- | --- | --- | --- |
| Nc1nc(N2CCOCC2)nc2ncn(Cc3ccc4ccccc4c3)c12 | inactive | inactive | > 50 µM | 103% | inactive | 16 µM (≈ 5.77 µg/mL) | inactive | 2 µM (≈ 0.721 µg/mL) | > 500 µM | 77% | >125 | 91.7% | inactive | > 500 µM | inactive | > 125 µM |  |  |  |  | Activity (Staphylococcus aureus [13]): inactive; Activity (Pseudomonas aeruginosa): inactive |
| COc1nc(N2CCOCC2)nc2ncn(Cc3ccc4ccccc4c3)c12 |  | inactive | > 50 µM |  |  | 32 µM (≈ 12 µg/mL) |  | 8 µM (≈ 3 µg/mL) | 250 µM (≈ 93.9 µg/mL) | 66.4% | 32 | 92.6% | inactive | 500 µM (≈ 188 µg/mL) |  | 64.3 µM | 16 µM (≈ 6.01 µg/mL) | 16 µM (≈ 6.01 µg/mL) | 8 µM (≈ 3 µg/mL) | 16 µM (≈ 6.01 µg/mL) |  |
| c1ccc2cc(Cn3cnc4nc(N5CCOCC5)nc(NC5CCC5)c43)ccc2c1 |  | inactive |  | 97.5% |  | 8 µM (≈ 3.32 µg/mL) |  | 4 µM (≈ 1.66 µg/mL) | 250 µM (≈ 104 µg/mL) |  | 16.5 |  | inactive | 500 µM (≈ 207 µg/mL) |  | 33 µM | 4 µM (≈ 1.66 µg/mL) | 4 µM (≈ 1.66 µg/mL) | 4 µM (≈ 1.66 µg/mL) | 4 µM (≈ 1.66 µg/mL) |  |
| O=c1[nH]c(N2CCCCC2)nc2ncn(Cc3ccc4ccccc4c3)c12 |  | inactive | > 50 µM | 96.7% |  | > 500 µM |  | 8 µM (≈ 2.88 µg/mL) | > 500 µM | 42.2% | 43.6 | 79.4% | inactive | > 500 µM |  | 87.2 µM | 16 µM (≈ 5.75 µg/mL) | 16 µM (≈ 5.75 µg/mL) | 8 µM (≈ 2.88 µg/mL) | 16 µM (≈ 5.75 µg/mL) |  |
| O=c1[nH]c(N2CCSCC2)nc2ncn(Cc3ccc4ccccc4c3)c12 |  | inactive | > 50 µM | 98.2% |  | 64 µM (≈ 24.2 µg/mL) |  | 8 µM (≈ 3.02 µg/mL) | > 500 µM | 72.9% | 16 | 97.1% | inactive | > 500 µM |  | > 32 µM | 16 µM (≈ 6.04 µg/mL) | 16 µM (≈ 6.04 µg/mL) | 8 µM (≈ 3.02 µg/mL) | 16 µM (≈ 6.04 µg/mL) |  |
| c1ccc(CNc2nc(N3CCOCC3)nc3ncn(Cc4ccc5ccccc5c4)c23)cc1 |  | inactive |  | 99.2% |  | 4 µM (≈ 1.8 µg/mL) |  | 4 µM (≈ 1.8 µg/mL) | 64 µM (≈ 28.8 µg/mL) |  | 16.9 |  | inactive | 64 µM (≈ 28.8 µg/mL) |  | 33.8 µM | 4 µM (≈ 1.8 µg/mL) | 2 µM (≈ 0.901 µg/mL) | 4 µM (≈ 1.8 µg/mL) | 4 µM (≈ 1.8 µg/mL) |  |
| CCOc1nc(N2CCOCC2)nc2ncn(Cc3ccc4ccccc4c3)c12 | inactive | inactive | > 50 µM | 99.6% | inactive | 16 µM (≈ 6.23 µg/mL) | inactive | 2 µM (≈ 0.779 µg/mL) | > 500 µM | 23.5% | 43.45 | 94.8% | inactive | > 500 µM | inactive | 43.5 µM |  |  |  |  | Activity (Staphylococcus aureus [13]): inactive; Activity (Pseudomonas aeruginosa): inactive |
| CCNc1nc(N2CCOCC2)nc2ncn(Cc3ccc4ccccc4c3)c12 | inactive | inactive | > 50 µM | 95.5% | inactive | 8 µM (≈ 3.11 µg/mL) | inactive | 2 µM (≈ 0.777 µg/mL) | 250 µM (≈ 97.1 µg/mL) | 66.9% | 63.88 | 88% | inactive | 250 µM (≈ 97.1 µg/mL) | inactive | 63.9 µM |  |  |  |  | Activity (Staphylococcus aureus [13]): inactive; Activity (Pseudomonas aeruginosa): inactive |
| O=c1[nH]c(N2CCOCC2)nc2ncn(Cc3ccc4ccccc4c3)c12 |  | inactive | > 50 µM | 96.6% |  | 64 µM (≈ 23.1 µg/mL) |  | 32 µM (≈ 11.6 µg/mL) | > 500 µM | 60.5% | 31.25 | 86% | inactive | > 500 µM |  | > 125 µM | 32 µM (≈ 11.6 µg/mL) | 32 µM (≈ 11.6 µg/mL) | 16 µM (≈ 5.78 µg/mL) | 64 µM (≈ 23.1 µg/mL) |  |
